Experimental data from ChEMBL document CHEMBL1153444, “Discovery of dual inhibitors targeting both HIV-1 capsid and human cyclophilin A to inhibit the assembly and uncoating of the viral capsid” (Bioorg Med Chem, 2009).
Active and inactive are the calls of the source. The calls are words filed in the database; no cut-off is given here.

Experiments:
[1] = test system: Simian immunodeficiency virus; assay: Antiviral activity against SIV in human CEM cells assessed as inhibition of virus-induced cytopathogenicity; assay type: functional, organism-based, CCRF-CEM; details: Simian immunodeficiency virus, CCRF-CEM; read-out: EC50
Summary of the method: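 SIV syncytium assay in CEM174 cells (2 × 10⁵ cells/ml) infected with 100 TCID₅₀ SIV per well alongside serial compound dilutions. Cultures were kept 5 days at 37 °C in humidified 5% CO₂, then giant-cell formation was scored microscopically. EC₅₀ is the concentration protecting cells from SIV cytopathogenicity by 50%.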

[2] = Cytotoxicity against human CEM cells; assay type: cell-based; details: CEM cells (CCRF-CEM), read-out: TC50 (the source's name)
[3] = Therapeutic index, TC50 for human CEM cells to EC50 for SIV; assay type: cell-based, CCRF-CEM
[4] = target: Structural capsid protein (Human immunodeficiency virus 1) (UniProt Q76129); assay: Binding affinity to HIV1 capsid assessed as assembly rate per minute by ultraviolet spectrophotometry assay
Structural capsid protein (Human immunodeficiency virus 1), sequence (Q76129 as listed by the source): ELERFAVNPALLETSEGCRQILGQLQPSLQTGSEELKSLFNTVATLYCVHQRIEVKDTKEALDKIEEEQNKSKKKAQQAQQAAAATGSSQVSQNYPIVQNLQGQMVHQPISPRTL
Summary of the method: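 Turbidity was read at 350 nm every 10 s after a short equilibration delay. Assembly rate (mOD/min) was taken from the initial slope of absorbance versus time.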

[5] = target: T1, Peptidyl-prolyl cis-trans isomerase A (Homo sapiens, UniProt P62937); assay: Binding affinity to human cyclophilin A by intrinsic tryptophan fluorescence titration assay
T1 sequence (P62937 whole entry): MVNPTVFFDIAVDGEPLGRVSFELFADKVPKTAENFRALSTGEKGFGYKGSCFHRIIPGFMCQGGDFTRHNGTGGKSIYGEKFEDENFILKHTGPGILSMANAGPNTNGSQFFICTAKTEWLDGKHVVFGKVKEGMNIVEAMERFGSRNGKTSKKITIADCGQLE
Summary of the method: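 CypA intrinsic tryptophan fluorescence titration in 20 mM Tris–HCl, 100 mM NaCl, pH 7.4, at 25 °C, with compounds from 10 mM DMSO stocks. Excitation was 280 nm and emission was read at 340 nm. Kd was obtained by fitting intensity against final compound concentration to F₀/F = 1 + Ka·C.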

[6] = target: Protease (Human immunodeficiency virus 1) (UniProt Q9YQ12); assay: Inhibition of HIV1 protease
Protease (Human immunodeficiency virus 1), sequence (Q9YQ12 as listed by the source): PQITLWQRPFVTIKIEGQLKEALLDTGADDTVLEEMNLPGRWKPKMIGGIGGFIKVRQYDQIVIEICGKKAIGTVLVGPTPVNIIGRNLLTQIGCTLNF
Summary of the method: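 HIV-1 protease was preincubated with inhibitor (DMSO) for 20 min at room temperature in 0.1 M MES, 0.2 M NaCl, 5 mM EDTA, pH 5.5. The reaction was started with substrate Lys-Ala-Arg-Val-Leu-Phe(NO₂)-Glu-Ala-Met, and hydrolysis was followed as the A280 decrease over 40 min. Inhibition ratio was taken from Ai/A₀, with and without inhibitor.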

[7] = target: Human immunodeficiency virus type 1 integrase (Human immunodeficiency virus 1) (UniProt Q7ZJM1); assay: Inhibition of HIV1 integrase at 20 uM; set-up: scale not given: the % may be the effect or the level left
Human immunodeficiency virus type 1 integrase (Human immunodeficiency virus 1), sequence (Q7ZJM1 as listed by the source): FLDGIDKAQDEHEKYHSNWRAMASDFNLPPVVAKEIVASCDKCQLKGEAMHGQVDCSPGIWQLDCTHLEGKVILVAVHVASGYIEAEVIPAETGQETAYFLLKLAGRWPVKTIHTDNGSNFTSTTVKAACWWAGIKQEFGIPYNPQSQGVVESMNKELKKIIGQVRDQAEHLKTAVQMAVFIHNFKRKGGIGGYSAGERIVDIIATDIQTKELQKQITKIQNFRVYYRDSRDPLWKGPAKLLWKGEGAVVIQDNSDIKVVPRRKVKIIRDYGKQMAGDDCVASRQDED
Summary of the method: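 Recombinant HIV-1 integrase (E. coli) was preincubated with compound for 30 min. It was then incubated for 30 min at 37 °C on plate-immobilized donor duplex in Tris–HCl pH 7.8, 25 mM NaCl, 7.5 mM MgCl₂, 5 mM β-mercaptoethanol and BSA. Biotinylated target duplex was added for 1 h at 37 °C. Integration products were detected by pNPP phosphatase read-out at A405, and inhibition was taken as the decrease in final absorbance.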

[8] = target: T1, Peptidyl-prolyl cis-trans isomerase A; assay: Inhibition of human cyclophilin A at 6 degC
Summary of the method: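 PPIase assay at 6 °C in 50 mM HEPES, 100 mM NaCl, using Suc-AAPF-pNA substrate (3 mM stock in THF with 480 mM LiCl). A390 was recorded for 20 s after about a 6 s mixing delay. Cis–trans rate constants came from nonlinear least-squares fits to an integrated first-order equation, and IC₅₀ was calculated from these.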

SMILES | EC50 [1] | CC50 [2] | selectivity ratio [3] | Activity (milli optical density/minute) [4] | Kd [5] | Activity [6] | Activity [7] | Kd ([5]; read-out: Kd) | IC50 [8] | Activity [4]
Cc1ccccc1NC(=S)Nc1ccc2c(c1)C(=O)OC2 | 2.8 µM | 46.9 µM | 17 | 65.7 | Not Active | inactive | < 20% |  |  | 
Cc1cccc(NC(=S)Nc2ccc3c(c2)C(=O)OC3)c1 | 11.6 µM | 16 µM | 1 | 64.6 |  | inactive | < 20% | 141 µM |  | 
Cc1cc(NS(=O)(=O)c2ccc(NC(=S)Nc3cccc(Br)c3)cc2)no1 | 0.9 µM | 58.7 µM | 66 | 31.2 |  |  |  | 88.6 µM | 0.45 µM | 
Cc1ccc(NC(=S)Nc2ccc(S(=O)(=O)Nc3nccs3)cc2)cc1Cl | 10.8 µM | 37 µM | 3 | 27.4 |  |  |  | 51.6 µM | 0.16 µM | 
COc1ccc(NC(=S)Nc2ccc3c(c2)C(=O)OC3)cc1 | 4.7 µM | 91.9 µM | 20 | 59.1 |  | inactive | < 20% | 172 µM |  | 
O=C1OCc2ccc(NC(=S)Nc3cc(Cl)c(Cl)cc3Cl)cc21 | 3 µM | 24.4 µM | 8 | 67.8 |  | inactive | < 20% | 147 µM |  | 
O=C1OCc2ccc(NC(=S)Nc3cccc(F)c3)cc21 | 6.3 µM | 60.2 µM | 10 | 78.6 |  | inactive | < 20% | 140 µM |  | 
O=C1OCc2ccc(NC(=S)Nc3cc(F)cc(F)c3)cc21 | 6.1 µM | 69.1 µM | 11 | 63.6 |  | inactive | < 20% | 513 µM |  | 
O=C1OCc2ccc(NC(=S)Nc3ccc(F)cc3)cc21 | 15.8 µM | 83.7 µM | 5 | 55.7 |  | inactive | < 20% | 227 µM |  | 
Cc1cc(NS(=O)(=O)c2ccc(NC(=S)Nc3ccccc3)cc2)no1 | 7.5 µM | 49.7 µM | 7 | 39.2 |  |  |  | 88.1 µM | 0.58 µM | 
Cc1ccc(NC(=S)Nc2ccc(S(=O)(=O)Nc3nccs3)cc2)cc1 | 2.2 µM | 20.9 µM | 9 | 59 |  |  |  | 76.9 µM | 0.45 µM | 
O=C1OCc2ccc(NC(=S)Nc3cccc(Br)c3)cc21 | 4.6 µM | 30.8 µM | 7 | 69.6 |  | inactive | < 20% | 125 µM |  | 
COc1ccc(NC(=S)Nc2ccc3ccccc3c2)cc1 | 2.3 µM | 16.1 µM | 7 | 66.7 |  | inactive | < 20% | 124 µM |  | 
Cc1cc(NS(=O)(=O)c2ccc(NC(=S)Nc3ccc(F)cc3)cc2)no1 | 6.9 µM | 75.4 µM | 11 | 73.8 |  |  |  | 110 µM | 0.35 µM | 
COc1ccc(NS(=O)(=O)c2ccc(NC(=S)Nc3ccc(Cl)cc3)cc2)cc1 | 4.1 µM | 77.5 µM | 19 | 26.3 |  |  |  | 60.8 µM |  | 
CCN(CC)c1nc(C)c([N+](=O)[O-])c(NCCNC(=S)Nc2cccc(Br)c2)n1 | 7.4 µM | 26.2 µM | 4 | 88.1 |  |  |  | 79.3 µM | 0.81 µM | 
Cc1cc(NS(=O)(=O)c2ccc(NC(=S)Nc3cccc(F)c3)cc2)no1 | 11.6 µM | 88 µM | 8 | 76.2 |  |  |  | 128 µM | 0.38 µM | 
CCN(CC)c1nc(C)c([N+](=O)[O-])c(NCCNC(=S)Nc2ccc(C)c(Cl)c2)n1 | 6.3 µM | 44.2 µM | 7 | 91 |  |  |  | 73.3 µM | 0.74 µM | 
COc1ccc(NC(=S)Nc2ccc(S(=O)(=O)Nc3cc(C)on3)cc2)cc1 | 1.5 µM | 41.9 µM | 27 | 40 |  | inactive | < 20% | 101 µM |  | 
Cc1ccc(NC(=S)Nc2ccc(S(=O)(=O)Nc3cc(C)on3)cc2)cc1 | 9.6 µM | 41.4 µM | 4 | 45.9 |  |  |  | 119 µM |  | 
CCN(CC)c1nc(C)cc(NCCNC(=S)Nc2cccc(Br)c2)n1 | 5.5 µM | 8.43 µM | 2 |  |  |  |  | 200 µM |  | inactive
O=C1OCc2ccc(NC(=S)Nc3ccc(Cl)cc3)cc21 | 6.2 µM | 83.9 µM | 14 | 49.6 |  | inactive | < 20% | 222 µM |  | 
